This note sets out measurements from ChEMBL document CHEMBL1128419, “Orally active beta-lactam inhibitors of human leukocyte elastase. 3. Stereospecific synthesis and structure-activity relationships for 3,3-dialkylazetidin-2-ones” (J Med Chem, 1995).

Molecules are shown by their SMILES.

The inhibition is the percentage by which the read-out fell short of the control. A lower inhibition goes with a weak effect. As usually defined, the ED50 is the midpoint of the dose-response relation. The low end stands for greater potency, the high end for weaker potency. What is called inhibition in vivo is the drop in the measured response relative to a control, in per cent. A low value points to a weak effect.

Test [1] addresses T1, Neutrophil elastase (Homo sapiens) (UniProt P08246).
T1 sequence (whole entry): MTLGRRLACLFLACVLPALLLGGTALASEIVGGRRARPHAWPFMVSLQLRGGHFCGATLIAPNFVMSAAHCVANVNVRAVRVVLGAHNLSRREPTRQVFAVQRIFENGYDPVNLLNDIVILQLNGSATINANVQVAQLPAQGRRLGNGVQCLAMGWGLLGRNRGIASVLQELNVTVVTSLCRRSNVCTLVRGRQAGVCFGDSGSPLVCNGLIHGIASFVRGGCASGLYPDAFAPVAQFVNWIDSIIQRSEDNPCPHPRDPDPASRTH
Put plainly: In vitro inhibition of human leukocyte elastase (HLE), and the Kobs[I] is the second-order rate constant for the time dependent inactivation of HLE by the compound.

The target of test [2] is T1, Neutrophil elastase (Homo sapiens). The experiment in a line: Compound at an peroral dose of 30 mpk was tested for the inhibition of HLE-induced lung hemorrhage in hamsters. It is filed as functional. Summed up:
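Hamster lung hemorrhage screen: 30 mg/kg given orally as Methocel suspension 30 min before intratracheal instillation of 50 units HLE/animal; sacrifice at 3 h, saline lung lavage, hemoglobin measured at 414 nm; % inhibition versus vehicle-treated animals, averaged over three animals per dose and time.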

The subject of test [3] is Cricetinae gen. sp. Put plainly: Oral effective dose required to inhibit HLE-induced lung hemorrhage in hamster. The test is classed as functional, Cricetulus griseus. Summed up:
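Oral doses of 30, 10, 3, 1 (and 0.3) mg/kg as Methocel suspension given 30 min before intratracheal instillation of 50 units HLE/animal in hamsters; lungs lavaged 3 h later, hemoglobin read at 414 nm; % inhibition versus vehicle used to fit a dose-response curve for ED50.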

The next test deals with T2, Neutrophil elastase (Homo sapiens, UniProt P08246).
T2 sequence (P08246 whole entry): T1 sequence (whole entry)
The experiment in a line: In vitro human leukocyte elastase (HLE) inhibition, and the Kobs[I] is the second-order rate constant for the time dependent inactivation of HLE by the compound.

Test [4] deals with Cricetinae gen. sp. The experiment in a line: Compound at an peroral dose of 100 mpk was tested for the inhibition of HLE-induced lung hemorrhage in hamsters. Particulars: po. The test is classed as functional, Cricetulus griseus.

In the case of `CCC[C@]1(CC)C(=O)N(C(=O)N[C@H](CC)c2ccccc2)[C@H]1Oc1ccc(C(=O)O)cc1`, the K obs / 1 in test [1] amounted to 35500 M⁻¹ s⁻¹. For the same compound, the inhibition in test [2] came out at 52%.
For `CC[C@@]1(C)C(=O)N(C(=O)NCc2ccccc2)[C@H]1Oc1ccc(C(=O)O)cc1`, in that order: 2000 M⁻¹ s⁻¹ and 70%.
For the compound `CC[C@]1(C)C(=O)N(C(=O)NCc2ccccc2)[C@H]1Oc1ccc(C(=O)O)cc1`, the K obs / 1 in test [1] is 160 M⁻¹ s⁻¹.
Regarding `C[C@]1(Oc2ccc(C(=O)O)cc2)N(C(=O)NCc2ccccc2)C(=O)C12CCCC2`, the K obs / 1 in test [1] was found to be 1900 M⁻¹ s⁻¹. The compound also displayed an inhibition in test [2] of 8%.
The compound `CC[C@@]1(C(C)C)C(=O)N(C(=O)NCc2ccccc2)[C@H]1Oc1ccc(C(=O)O)cc1` registered a K obs / 1 in test [1] of 10 M⁻¹ s⁻¹. This compound came in with an inhibition in test [2] of 13%.
As for `CC[C@@H](NC(=O)N1C(=O)[C@](C)(CC)[C@@H]1Oc1ccc(C(=O)O)cc1)c1ccccc1`, the K obs / 1 in test [1] is 91000 M⁻¹ s⁻¹. The same compound had an ED50 with Cricetinae gen. sp. [3] of 3.7 mg/kg. In addition, in test [2], the inhibition stood at 98%.
In test [1], `CCC(C)[C@]1(CC)C(=O)N(C(=O)NCc2ccccc2)[C@H]1Oc1ccc(C(=O)O)cc1` (stereo partly drawn) displayed a K obs / 1 of 1200 M⁻¹ s⁻¹. The compound also came in with an inhibition in test [2] of 23%.
For the compound `CCC[C@@]1(CC)C(=O)N(C(=O)NCc2ccccc2)[C@H]1Oc1ccc(C(=O)O)cc1`, the K obs / 1 in test [1] came out at 3300 M⁻¹ s⁻¹. For the same compound, in test [2], the inhibition turned out to be 52%.
As for `CC[C@@]1(C)C(=O)N(C(=O)N[C@H](C)c2ccccc2)[C@H]1Oc1ccc(C(=O)O)cc1`, the K obs / 1 in test [1] stood at 15200 M⁻¹ s⁻¹. In test [2], the inhibition is 82%.
With `CC[C@@]1(Cc2ccccc2)C(=O)N(C(=O)NCc2ccccc2)[C@H]1Oc1ccc(C(=O)O)cc1`, in test [1], the K obs / 1 was determined as 84 M⁻¹ s⁻¹.
Take `CCCC[C@]1(CC)C(=O)N(C(=O)NCc2ccccc2)[C@H]1Oc1ccc(C(=O)O)cc1`: the K obs / 1 in test [1] was found to be 4400 M⁻¹ s⁻¹. This compound returned an inhibition in test [2] of 36%.
In the case of `CC[C@@]1(C)C(=O)N(C(=O)NCc2ccccc2)[C@@H]1Oc1ccc(C(=O)O)cc1`, the K obs / 1 in test [1] was determined as 220 M⁻¹ s⁻¹.
`CCC[C@@H](NC(=O)N1C(=O)[C@@](CC)(CCC)[C@@H]1Oc1ccc(C(=O)O)cc1)c1ccccc1` came in with a K obs / 1 in test [1] of 60000 M⁻¹ s⁻¹. Further, in test [2], the inhibition was found to be 53%.
In test [1], `CC[C@]1(C)C(=O)N(C(=O)NCc2ccccc2)[C@@H]1Oc1ccc(C(=O)O)cc1` returned a K obs / 1 of 200 M⁻¹ s⁻¹.
The compound `C=CC[C@@]1(CC)C(=O)N(C(=O)NCc2ccccc2)[C@H]1Oc1ccc(C(=O)O)cc1` displayed a K obs / 1 in test [1] of 2000 M⁻¹ s⁻¹. This compound also registered an inhibition in test [2] of 51%.
Turning to `CC[C@@]1(C)C(=O)N(C(=O)N[C@H](C)c2ccccc2)[C@@H]1Oc1ccc(C(=O)O)cc1`, the K obs / 1 in test [1] was found to be 400 M⁻¹ s⁻¹.
Regarding `CCC1(CC)C(=O)N(C(=O)NCc2ccccc2)[C@]1(C)Oc1ccc(C(=O)O)cc1`, the K obs / 1 in test [1] was 1500 M⁻¹ s⁻¹. In test [2], this compound gave an inhibition of 59%.
`CCC[C@@]1(C)C(=O)N(C(=O)NCc2ccccc2)[C@@H]1Oc1ccc(C(=O)O)cc1` showed a Ki on Neutrophil elastase of 51 µM.
In test [1], `CCC[C@@H](NC(=O)N1C(=O)[C@](C)(CC)[C@@H]1Oc1ccc(C(=O)O)cc1)c1ccccc1` registered a K obs / 1 of 152000 M⁻¹ s⁻¹. In the test with Cricetinae gen. sp. [3], the ED50 stood at 1.5 mg/kg. The inhibition in test [2] turned out to be 94%.
Consider `CCCC1(CC)C(=O)N(C(=O)NCc2ccccc2)C1Oc1ccc(C(=O)O)cc1` (stereo not drawn), for which the K obs / 1 in test [1] amounted to 5200 M⁻¹ s⁻¹. Also, the inhibition in test [2] came out at 78%.
Compound `C=CC[C@]1(CC)C(=O)N(C(=O)NCc2ccccc2)[C@H]1Oc1ccc(C(=O)O)cc1` displayed a K obs / 1 in test [1] of 2800 M⁻¹ s⁻¹. The compound further gave an inhibition in test [2] of 56%.
Consider `CC[C@H](NC(=O)N1C(=O)[C@](C)(CC)[C@@H]1Oc1ccc(C(=O)O)cc1)c1ccccc1`, for which the K obs / 1 in test [1] is 4700 M⁻¹ s⁻¹. In test [2], the inhibition stood at 22%.
In test [1], `CC1(C)C(=O)N(C(=O)NCc2ccccc2)C1Oc1ccc(C(=O)O)cc1` (stereo not drawn) had a K obs / 1 of 280 M⁻¹ s⁻¹.
As for `CC[C@@]1(C)C(=O)N(C(=O)N[C@@H](C)c2ccccc2)[C@H]1Oc1ccc(C(=O)O)cc1`, in test [1], the K obs / 1 was determined as 4800 M⁻¹ s⁻¹. The compound further displayed an inhibition in test [2] of 13%.
On to `CC(C)[C@@]1(C)C(=O)N(C(=O)NCc2ccccc2)[C@H]1Oc1ccc(C(=O)O)cc1`, for which the K obs / 1 in test [1] is 21 M⁻¹ s⁻¹.
In the case of `CC[C@]1(Cc2ccccc2)C(=O)N(C(=O)NCc2ccccc2)[C@H]1Oc1ccc(C(=O)O)cc1`, the K obs / 1 in test [1] was determined as 90 M⁻¹ s⁻¹.
`CCC[C@]1(CC)C(=O)N(C(=O)N[C@H](C)c2ccccc2)[C@H]1Oc1ccc(C(=O)O)cc1` displayed a K obs / 1 in test [1] of 4500 M⁻¹ s⁻¹. The compound further displayed an inhibition in test [2] of 61%.
Taken in the same sequence, the figures for `CCCC1(CCC)C(=O)N(C(=O)NCc2ccccc2)C1Oc1ccc(C(=O)O)cc1` (stereo not drawn) were 2500 M⁻¹ s⁻¹ and 56%.
Regarding `CCC[C@@]1(C)C(=O)N(C(=O)NCc2ccccc2)[C@H]1Oc1ccc(C(=O)O)cc1`, the K obs / 1 in test [1] is 1900 M⁻¹ s⁻¹. This compound registered an inhibition in vivo at 100 mg/kg in the test on Cricetinae gen. sp. [4] of 49%.
`CC[C@@]1(COC)C(=O)N(C(=O)NCc2ccccc2)[C@H]1Oc1ccc(C(=O)O)cc1` came in with a K obs / 1 in test [1] of 1900 M⁻¹ s⁻¹. In test [2], this compound came in with an inhibition of 46%.
